Assay results from ChEMBL document CHEMBL1157691, “Synthesis and antiproliferative evaluations of certain 2-phenylvinylquinoline (2-styrylquinoline) and 2-furanylvinylquinoline derivatives” (Bioorg Med Chem, 2010).
pIC50: −log10 of the molar value.

Assays:
MCF7 [1] = experiment: Antiproliferative activity against human MCF7 cells assessed as cell survival at 4 ug/mL after 72 hrs by MTS assay relative to control; assay type: functional; conditions: MCF7, 72 h, read-out: Survival
Summary of the method: (§1)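 Log-phase cells seeded at 5000 cells/mL/well in 24-well format. They were then exposed to test agents at a single concentration of 4.0 μg/mL for 72 h. Growth and viability were read by MTS assay.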

NCI-H460 = experiment: Antiproliferative activity against human NCI-H460 cells assessed as cell survival at 4 ug/mL after 72 hrs by MTS assay relative to control; assay type: functional; conditions: NCI-H460, 72 h, read-out: Survival; summary of the method: as §1
SF-268 = experiment: Antiproliferative activity against human SF268 cells assessed as cell survival at 4 ug/mL after 72 hrs by MTS assay relative to control; assay type: functional; conditions: SF-268, 72 h, read-out: Survival; summary of the method: as §1
MCF7 [2] = experiment: Antiproliferative activity against human MCF7 cells after 48 hrs by ATPlite assay; assay type: functional, cell-based; conditions: MCF7, 48 h
LNCaP = experiment: Antiproliferative activity against human LNCAP cells after 48 hrs by ATPlite assay; assay type: functional, cell-based
PC-3 = experiment: Antiproliferative activity against human PC3 cells after 48 hrs by ATPlite assay; assay type: functional, cell-based; conditions: PC-3, 48 h
[3] = Growth inhibition of human NCI60 cells; assay type: functional

Row | SMILES | viability at 4 µg/mL (MCF7 [1]) [%] | viability at 4 µg/mL (NCI-H460) [%] | viability at 4 µg/mL (SF-268) [%] | pIC50 (MCF7 [2]) | pIC50 (LNCaP) | pIC50 (PC-3) | GI50 [3] [nM]
1 | Oc1ccc(/C=C/c2ccc3cccc(O)c3n2)cc1 | 108 | 52 | 78 | – | – | – | –
2 | Oc1cccc2ccc(/C=C/c3ccco3)nc12 | 110 | 70 | 76 | – | – | – | –
3 | Oc1cccc(/C=C/c2ccc3cccc(O)c3n2)c1O | 95 | 53 | 52 | – | – | – | –
4 | CC(=O)c1ccc(Nc2cc(/C=C/c3ccc([N+](=O)[O-])o3)nc3ccccc23)cc1 | < 20 | < 20 | < 20 | 6.37 | 5.39 | 6.35 | –
5 | CC(=O)c1ccc(Nc2cc(/C=C/c3ccccc3)nc3ccccc23)cc1 | 83 | 52 | 107 | – | – | – | –
6 | C/C(=N\O)c1ccc(Nc2cc(/C=C/c3ccc([N+](=O)[O-])o3)nc3ccccc23)cc1 | < 20 | < 20 | < 20 | 6.60 | 6.02 | 6.72 | –
7 | CO/N=C(\C)c1ccc(Nc2cc(/C=C/c3ccc([N+](=O)[O-])o3)nc3ccccc23)cc1 | < 20 | < 20 | < 20 | 6.40 | 5.98 | 6.28 | –
8 | COc1cccc2c(Nc3ccc(C(C)=O)cc3)cc(/C=C/c3ccccc3)nc12 | 95 | 75 | 114 | – | – | – | –
9 | C/C(=N/O)c1ccc(Nc2cc(/C=C/c3ccccc3)nc3ccccc23)cc1 | 54 | 67 | 90 | – | – | – | –
10 | CO/N=C(/C)c1ccc(Nc2cc(/C=C/c3ccccc3)nc3ccccc23)cc1 | 108 | 79 | 112 | – | – | – | –
11 | Oc1cccc2ccc(/C=C/c3ccc(F)cc3)nc12 | 103 | 66 | 82 | – | – | – | –
12 | COc1cccc2c(Nc3ccc(/C(C)=N\O)cc3)cc(/C=C/c3ccccc3)nc12 | 40 | < 20 | 63 | – | – | – | –
13 | CO/N=C(/C)c1ccc(Nc2cc(/C=C/c3ccccc3)nc3c(OC)cccc23)cc1 | 97 | 87 | 97 | – | – | – | –
14 | N#Cc1ccc(/C=C/c2ccc3cccc(O)c3n2)cc1 | 107 | 66 | 90 | – | – | – | –
15 | Oc1cc(/C=C/c2ccccc2)nc2ccccc12 | 119 | 118 | 120 | – | – | – | –
16 | Clc1cc(/C=C/c2ccccc2)nc2ccccc12 | 120 | 109 | 118 | – | – | – | –
17 | CC(=O)c1ccc(Nc2c3ccccc3nc3occc23)cc1 | – | – | – | – | – | – | 25
18 | COc1cccc2c(Cl)cc(/C=C/c3ccccc3)nc12 | 99 | 109 | 81 | – | – | – | –
19 | O=[N+]([O-])c1ccc(/C=C/c2ccc3cccc(O)c3n2)cc1 | 89 | 52 | 77 | – | – | – | –
20 | COc1cccc2c(O)cc(/C=C/c3ccccc3)nc12 | 104 | 111 | 119 | – | – | – | –
21 | Oc1cccc2ccc(/C=C/c3cccnc3)nc12 | 115 | 63 | 89 | – | – | – | –
22 | Oc1cccc2ccc(/C=C/c3ccccc3)nc12 | 110 | 55 | 72 | – | – | – | –
23 | COc1cc(NS(C)(=O)=O)ccc1Nc1c2ccccc2nc2ccccc12 [AMSACRINE] | – | – | – | – | – | – | 440
24 | COc1cccc2c1C(=O)c1c(O)c3c(c(O)c1C2=O)C[C@@](O)(C(C)=O)C[C@@H]3O[C@H]1C[C@H](N)[C@H](O)[C@H](C)O1 [DAUNORUBICIN] | – | – | – | – | – | – | 44
